# Assay results from different studies.
# Compare with care: the assays were run in different laboratories.
# RET M918T: Proto-oncogene tyrosine-protein kinase receptor Ret (RET, Homo sapiens, UniProt P07949, M918T)
# RET: Proto-oncogene tyrosine-protein kinase receptor Ret (RET, Homo sapiens, UniProt P07949)
# RET V804M: Proto-oncogene tyrosine-protein kinase receptor Ret (RET, Homo sapiens, UniProt P07949, V804M)
# RET V804L: Proto-oncogene tyrosine-protein kinase receptor Ret (RET, Homo sapiens, UniProt P07949, V804L)
SMILES,target,read-out,method,concentration,remaining binding
COc1ncc2cc3ccccc3nc2c1C#N,RET M918T,cell-free assay,competition with immobilised ligand,5 µM,96%
N[C@@H]1CCN(c2nccc(-c3cnn4ncccc34)n2)C1,RET,binding,,1 µM,100%
CN(C(=O)c1ccccc1)c1cc(N(C)c2ccc3c(c2)CCc2ccc(C(=O)NCCN4CCOCC4)cc2C3=O)ccc1F,RET,cell-free assay,competition with immobilised ligand,1 µM,95%
c1cncc(-c2cccc(Nc3nccc(NC4CCCCC4)n3)c2)c1,RET,binding,competition with immobilised ligand,10 µM,14%
Cc1nccc(COC(=O)N2C[C@@H]3[C@@H](CNC(=O)c4ccc5[nH]nnc5c4)[C@@H]3C2)n1,RET M918T,cell-free assay,competition with immobilised ligand,1 µM,100%
CN(C)c1nccc(-c2cnn3ncccc23)n1,RET,binding,,1 µM,91%
O=C(NCCCN1CCOCC1)c1ccc(Nc2nccc(-c3cc4ccccc4s3)n2)cc1,RET V804M,binding,competition with immobilised ligand,1 µM,81%
Cn1nc(C(F)(F)F)cc1-c1cnc(N2CCc3cc(S(=O)(=O)Nc4c(F)cc(Cl)cc4F)cc(N4CCCC4=O)c32)nc1,RET V804M,cell-free assay,competition with immobilised ligand,1 µM,98%
C=CC(=O)N1CCC(C(=O)NCC(=O)N2CCN(c3nc(-c4cnc(N)nc4C(F)F)nc(N4CCOCC4)n3)CC2)CC1,RET M918T,binding,competition with immobilised ligand,1 µM,97%
CN(C)C(=O)Cn1cc(-c2nc([C@@](C)(c3ccc(-c4cnc(N)nc4)cc3)C3CC3)no2)cn1,RET V804L,cell-free assay,competition with immobilised ligand,1 µM,93%
COc1cnc(Nc2cccc(S(N)(=O)=O)c2)nc1N1CCN(c2ccccc2)CC1,RET V804M,binding,competition with immobilised ligand,1 µM,67%
CN(C)c1nccc(-c2cnc3ncccn23)n1,RET V804M,binding,,1 µM,93%
Cc1nc(Cc2cccc(C(F)(F)F)c2)sc1-c1ccc(C(N)=O)nc1,RET V804L,cell-free assay,competition with immobilised ligand,1 µM,86%
CN1CCN(c2ccc(Nc3nccc(-c4ccccc4)n3)cc2C(F)(F)F)CC1,RET V804L,binding,,10 µM,40%
O=C(c1ccc(Nc2ncc(Cl)c(-c3cc4ccccc4s3)n2)cc1)N1CCC(N2CCCC2)CC1,RET V804L,binding,competition with immobilised ligand,1 µM,23%
FC(F)(F)Oc1cccc(-c2cnc3ccc(-c4ccncc4)nn23)c1,RET,cell-free assay,competition with immobilised ligand,5 µM,86%
Cc1cnc(Nc2ccc(C(=O)N3CCC(N4CCCC4)CC3)cc2)nc1-c1cc2ccccc2s1,RET,binding,competition with immobilised ligand,1 µM,12%
CNC(=O)[C@@H]1CC[C@@H](n2c(-c3ccc4cnccc4c3)nc3ccc(C(=O)NCc4cccc(C(N)=O)c4)cc32)C1,RET V804L,binding,competition with immobilised ligand,1 µM,94%
C[C@@H](c1ccc(-n2cnc3c(N)ncnc32)cc1)N1CCc2nn(C)c(Cc3ccccc3)c2C1=O,RET V804M,binding,competition with immobilised ligand,0.1 µM,80%
c1cnn2ncc(-c3ccnc(N4CCC45COC5)n3)c2c1,RET,binding,,1 µM,97%
O=C(c1ccc(Nc2ncc(Cl)c(-c3ccc(Cl)s3)n2)cc1)N1CCC(N2CCCC2)CC1,RET M918T,binding,competition with immobilised ligand,1 µM,8.4%
F[C@@H]1CCN(c2nccc(-c3cnn4ncccc34)n2)C1,RET V804M,binding,,1 µM,72%
CCc1ccccc1C(=O)Nc1n[nH]c2c(C)c(F)c(C3C(C#N)=C(C)N(C)C(C)=C3C#N)cc12,RET V804L,cell-free assay,competition with immobilised ligand,1 µM,25%
CN1CCN(c2ccc(Nc3nccc(-c4cccc([N+](=O)[O-])c4)n3)cc2C(F)(F)F)CC1,RET M918T,binding,,10 µM,34%
CNC(=O)c1ccc(Nc2ncc(C(F)(F)F)c(NCc3nccnc3N(C)S(C)(=O)=O)n2)cc1,RET V804M,cell-free assay,competition with immobilised ligand,0.1 µM,30%
O=C(NCC1CCOCC1)c1n[nH]cc1NC(=O)c1c(F)cccc1F,RET V804M,binding,competition with immobilised ligand,1 µM,90%
O=C(c1ccc(Nc2nccc(-c3cc4ccccc4s3)n2)cc1)N1CCC(N2CCCC2)CC1,RET V804M,binding,competition with immobilised ligand,1 µM,99%
N#Cc1ccccc1CSc1nnc2c(n1)[nH]c1ccccc12,RET,binding,competition with immobilised ligand,10 µM,89%
C[C@@H]1CN(c2ccc3ncc(-c4ccc5[nH]nc(C6CC6)c5c4)n3n2)C[C@H](C)O1,RET,binding,competition with immobilised ligand,0.5 µM,61%
CCN1CCN(Cc2ccc(C(=O)Nc3ccc(C)c(Oc4ccc5c(c4)CC(=O)N5)c3)cc2C(F)(F)F)CC1,RET M918T,binding,competition with immobilised ligand,1 µM,40%
Cc1cc(-n2nc(Cc3cc(F)cc(C(F)(F)F)c3)nc2C)ccc1C(N)=O,RET,cell-free assay,competition with immobilised ligand,1 µM,96%
Nc1ncc2c(n1)-c1c([nH]c3ccc(C#CC4CC4)cc13)CCCC2,RET V804L,binding,competition with immobilised ligand,1 µM,96%
CC1CCCN1c1nccc(-c2cnn3ncccc23)n1 (centres unmarked),RET,binding,,1 µM,100%
O=C(Nc1c[nH]nc1C(=O)NC1CCNCC1)c1cc(F)cc(F)c1,RET V804L,binding,competition with immobilised ligand,1 µM,100%
CN(c1nccc(-c2cnn3ncccc23)n1)C1CC1,RET V804L,binding,,1 µM,100%
COc1cnc(Nc2cccc(S(N)(=O)=O)c2)nc1N1CCN(c2ccccc2)C(=O)C1,RET V804L,binding,competition with immobilised ligand,1 µM,98%
O=C(NCCCN1CCOCC1)c1ccc(Nc2ncc(Cl)c(-c3ccc(Cl)s3)n2)cc1,RET,binding,competition with immobilised ligand,1 µM,24%
C[C@@H]1CCN(c2nccc(-c3cnn4ncccc34)n2)C1,RET V804L,binding,,1 µM,100%
